Reference: PMC8667933 (Journal of Enzyme Inhibition and Medicinal Chemistry, 2021)

Key:
ERRα = target: T1, ERRα (Homo sapiens, UniProt P11474); test: ERRα functional assay: mammalian two-hybrid reporter gene assay; type: cell-based
T1 sequence (P11474 193-421 limits assumed): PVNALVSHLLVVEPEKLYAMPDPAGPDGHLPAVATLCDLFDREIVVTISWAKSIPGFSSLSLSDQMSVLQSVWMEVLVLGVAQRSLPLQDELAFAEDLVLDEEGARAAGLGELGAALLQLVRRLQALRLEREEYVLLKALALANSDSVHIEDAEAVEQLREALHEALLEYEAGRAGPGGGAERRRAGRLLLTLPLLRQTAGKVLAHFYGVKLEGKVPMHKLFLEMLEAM

[1] = test system: MDA-MB-231 cells with ERRα knock-down; test: Viability of MDA-MB-231 cells after ERRα knock-down; type: cell-based, human; conditions: siRNA (legend: shERRα vs shCtrl)
MCF-7 [2] = test: CCK-8 cell viability assay, MCF-7; type: cell-based, human; conditions: for suppression of cell proliferation: MCF-7, 10 μM, CCK-8
Procedure, shortened: (§1)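 Log-phase cells seeded in 96-well plates and incubated overnight, then exposed to test compound or vehicle. Viability runs: 1, 3 and 10 μM for 24 h and 48 h. IC50: a range of concentrations for 24 h. Proliferation read by CCK-8 per kit procedure. Mean ± SEM of n = 3; two-tailed unpaired t-test vs vehicle.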

MCF-7 [3] = test: Transwell invasion assay; type: cell-based, human; conditions: MCF-7, high-dose (3 μM), 24 h
MDA-MB-231 [4] = test: CCK-8 cell viability assay, MDA-MB-231; type: cell-based, human; conditions: for suppression of cell proliferation: MDA-MB-231, 10 μM, CCK-8
Procedure, shortened: as §1

[5] = test system: MCF-7 and MDA-MB-231 cells; test: Transwell migration assay; type: cell-based, human; conditions: 24 h
MDA-MB-231 [6] = test: Colony formation assay, MDA-MB-231; type: cell-based, human
Procedure, shortened: (§2)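 1 × 10^3 cells/well plated in 6-well plates and cultured overnight. Medium then replaced with vehicle or test compound at 0.3 or 1 μM. Exposure is 7 days per legend and 2 weeks (until colonies visible) per methods. Colonies washed with PBS, fixed in 4% paraformaldehyde, stained 30 min with 0.1% crystal violet, imaged and counted. n = 3, mean ± SEM, unpaired t-test.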

ERRα LBD = target: T2, ERRα LBD (Homo sapiens, UniProt P11474); test: TR-FRET co-activator assay; type: binding
T2 sequence (P11474 193-421 limits assumed): T1 sequence (P11474 193-421 limits assumed)

MCF-7 [7] = test: Colony formation assay, MCF-7; type: cell-based, human; conditions: MCF-7, high-dose 1 μM
Procedure, shortened: as §2

[8] = test system: MDA-MB-231 xenograft tumour; test: Breast cancer xenografts in nude mice; type: in vivo, BALB/c nude mice; conditions: 30 mg/kg every other day, intraperitoneally, 30 days
Procedure, shortened: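 6-week-old BALB/c nude mice were implanted subcutaneously with 2 × 10^6 MDA-MB-231 cells each. Dosing began once tumours averaged >100 mm3: i.p. 30 mg/kg every other day for 30 days in 0.9% saline with 0.5% 2-phenylethanol and 1.5% Tween 80, vehicle-only controls. Tumours measured every 5 days, V = length × width² × 0.5; body weight every 10 days. n = 6, mean ± SEM, two-tailed unpaired t-test vs vehicle.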

HCC-1937 = test: CCK-8 cell viability assay, HCC-1937; type: cell-based, human; conditions: for suppression of cell proliferation: HCC-1937, 10 μM, CCK-8
Procedure, shortened: as §1

MDA-MB-231 [9] = test: Transwell invasion assay; type: cell-based, human; conditions: 24 h
[10] = test system: ERRα-regulated target genes (PGC-1α, PDK4, osteopontin, pS2); test: Quantitative RT-PCR of ERRα-regulated target genes in MDA-MB-231 cells; type: cell-based, human; conditions: high-dose 3 μM, 24 h
Procedure, shortened: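 MDA-MB-231 cells exposed 24 h to 0.1% DMSO or test compound at 1 or 3 μM. Total RNA isolated with Trizol, reverse-transcribed, and analysed by real-time PCR for PGC-1α, PDK4, osteopontin (SPP1) and pS2 (TFF1) mRNA. Mean ± SEM of n = 3; two-tailed unpaired t-test vs vehicle.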

[11] = Body weight and overt toxicity in xenograft mice; type: in vivo, BALB/c nude mice; conditions: 30 mg/kg every other day, intraperitoneally, vs control group

O=[N+]([O-])c1ccc(S(=O)(=O)Nc2ccccc2Oc2ccccc2)cc1 [compound 8, 4-Nitro-N-(2-phenoxyphenyl)benzenesulfonamide]
IC50 (ERRα): 1.76 µM

O=[N+]([O-])c1ccc(S(=O)(=O)Nc2ccccc2Oc2ccc(Cl)cc2)cc1 [compound 9, N-(2–(4-chlorophenoxy)phenyl)-4-nitrobenzenesulfonamide]
IC50 (ERRα): 2.02 µM

Cc1ccc(Oc2ccccc2NS(=O)(=O)c2ccc([N+](=O)[O-])cc2)cc1 [compound 10, 4-Nitro-N-(2-(p-tolyloxy)phenyl)benzenesulfonamide]
IC50 (ERRα): 1.23 µM | inhibiting activity relative to compound 14 (ERRα; ratio of IC50 values, compound 10 vs compound 14): 1.5 times

COc1ccc(Oc2ccccc2NS(=O)(=O)c2ccc([N+](=O)[O-])cc2)cc1 [compound 11, N-(2–(4-methoxyphenoxy)phenyl)-4-nitrobenzenesulfonamide]
effect of ERRα knock-down on compound-induced anti-proliferation [1]: knock-down of ERRα reduced compound 11 induced anti-proliferation | IC50 (MCF-7 [2]; Homo sapiens, MCF7, 24 h, read-out: IC50, cell proliferation): 15.4 µM | suppression of cell proliferation (MCF-7 [2]; 24 h): 23.5% | suppression of cell proliferation (MCF-7 [2]; 48 h): 37.4% | reduction in cell invasion (MCF-7 [3]): 31.5% | IC50 (MDA-MB-231 [4]; Homo sapiens, MDA-MB-231, 24 h, read-out: IC50, cell proliferation): 9.15 µM | suppression of cell proliferation (MDA-MB-231 [4]; 24 h): 38.9% | suppression of cell proliferation (MDA-MB-231 [4]; 48 h): 44.3% | inhibition of breast cancer cells migration ([5]; 1 μM): moderate inhibition | inhibition of breast cancer cells migration ([5]; high-dose 3 μM): much more potently inhibitory effect | IC50 (ERRα): 0.8 µM | fold more active than compound 10 (ERRα; ratio of IC50 values, compound 11 vs compound 10): 1.5 fold | reduction of the number of colonies (MDA-MB-231 [6]; MDA-MB-231, high-dose 1 μM): 70.3% | number of colonies (MDA-MB-231 [6]; MDA-MB-231, low-dose 0.3 μM): decreased significantly | IC50 (ERRα LBD): 0.681 µM | reduction of the number of colonies (MCF-7 [7]): 47.5% | tumour growth inhibition ([8]; MDA-MB-231 xenograft): 23.58% | tumour volume at the end of the experiment ([8]; control 1508 mm^3): 1152 mm^3 | suppression of cell proliferation (HCC-1937; 24 h): 31.0% | suppression of cell proliferation (HCC-1937; 48 h): 38.0% | IC50 (HCC-1937; Homo sapiens, HCC1937, 24 h, read-out: IC50, cell proliferation): 14.7 µM | effect on cell invasion (MDA-MB-231 [9]; MB-231 cells, low-dose (1 μM)): weak effect | reduction in cell invasion (MDA-MB-231 [9]; MDA-MB-231, high-dose (3 μM)): 50.9% | PGC-1α, PDK4, osteopontin and pS2 mRNA expression [10]: notably reduced | influence on weight of mice and overt toxicity [11]: no notably compound-related influences on the weight of mice or any other symptoms of overt toxicity

COc1ccc(Oc2ccccc2NS(=O)(=O)c2ccc(N)cc2)cc1 [compound 12, 4-Amino-N-(2–(4-methoxyphenoxy)phenyl)benzenesulfonamide]
IC50 (ERRα): > 10 µM | IC50, inhibition of ERRα transcriptional activity (ERRα; reporter gene assay, HEK 293 T cells, 48 h): inactive

Nc1ccc(S(=O)(=O)Nc2ccccc2Oc2ccc(Cl)cc2)cc1 [compound 13, 4-Amino-N-(2–(4-chlorophenoxy)phenyl)benzenesulfonamide]
IC50 (ERRα): 1.61 µM

Cc1ccc(Oc2ccccc2NS(=O)(=O)c2ccc(N)cc2)cc1 [compound 14, 4-Amino-N-(2-(p-tolyloxy)phenyl)benzenesulfonamide]
IC50 (ERRα): 1.88 µM
